Measurements taken from publication PMC7658932 (ACS Omega, 2020).

Tests used:
[1] = Radiolabeling efficiency/kinetics of chelators with ^90Y; assay type: physicochemical; conditions: pH 5.5, RT, TLC, triplicate
Summary of the method: (§1)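 Test compound (20 μg) in Chelex-treated 0.25 M NH4OAc (pH 5.5) was mixed with 90YCl3 or 177LuCl3 (2.22 MBq, 60 μCi, in 0.05 M HCl) using acid-washed, metal-free plasticware. The mixture was shaken at 1000 rpm at RT for 1 h. Aliquots taken at set times were run on silica gel ITLC in acetonitrile/water 3:2 and scanned by radio-TLC. Complex ran at ~50 mm, free radionuclide at ~30 mm.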

[2] = Radiolabeling efficiency/kinetics of chelators with ^177Lu; assay type: physicochemical; conditions: 1 min, pH 5.5, RT, TLC, triplicate
Summary of the method: as §1

radiolabeling efficiency (%) ([1]; 1 min): > 97% | radiolabeling efficiency (%) ([1]; 10 min): > 99% | radiolabeling efficiency (%) [2]: > 97%
Structure (SMILES): O=C(O)CN1CCN(CCN(CC(=O)O)CC(=O)O)CCN(CC(CCCc2ccc([N+](=O)[O-])cc2)N(CC(=O)O)CC(=O)O)CC1 (stereo not drawn) [3p-C-NEPA, 2-{[2-(4-{2-[Bis(carboxymethyl)amino]-5-(4-nitrophenyl)pentyl}-7-(carboxymethyl)-1,4,7-triazonan-1-yl)ethyl](carboxymethyl)amino}acetic acid]
